Source: PubChem BioAssay (several laboratories)
PostGolgi ctrl – yeast control strain growth, post-Golgi counter-screen. efflux-deficient yeast background strain, growth absorbance A615, 16 h. inhibition, % at 10 µM. 98,000 tested, 5% active. AID 738
Ecoli WT expand – E. coli BW25113 growth inhibition, expanded screen | OD600 absorbance | 98,000 tested, 0.15% active | AID 710 | growth inhibition, % at 100 µM;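 active = growth inhibition above about 50% at one test dose, limit read from the data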;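 note: growth measured after 20 h incubation at 37 °C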
PostGolgi yeast – growth inhibition of a yeast mutant, post-Golgi transport screen. AID 739. inhibition, % at 10 µM. 98,000 tested, 0.9% active. post-Golgi transport phenotypic cell assay;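 note: yeast cells grown in 1536-well plates; yeast grown about 18 h at 30C before absorbance read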
HePTP inhibitor – human HePTP phosphatase inhibition. AID 521. 110,000 tested, 0.64% active. P35236. inhibition, % at 20 µM. recombinant HePTP phosphatase activity, OD absorbance; in the data active = inhibition above about 50%
Target sequence (P35236 whole entry, looked up): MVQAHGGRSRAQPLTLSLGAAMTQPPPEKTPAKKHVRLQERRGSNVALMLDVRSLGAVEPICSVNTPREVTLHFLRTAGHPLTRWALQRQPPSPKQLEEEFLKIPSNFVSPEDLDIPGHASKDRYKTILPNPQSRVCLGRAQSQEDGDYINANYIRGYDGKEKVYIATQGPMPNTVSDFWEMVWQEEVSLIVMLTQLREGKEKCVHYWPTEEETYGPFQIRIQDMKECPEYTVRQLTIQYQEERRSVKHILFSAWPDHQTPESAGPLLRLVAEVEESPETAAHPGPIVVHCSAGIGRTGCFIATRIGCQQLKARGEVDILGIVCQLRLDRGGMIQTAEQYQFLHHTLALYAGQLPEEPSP
PLAP activator – human PLAP activation. P05187. purified PLAP enzyme, luminescent substrate read-out; active compounds read high. activation fold at 20 µM. 96,000 tested, 1.2% active. AID 696; in the data active = activation fold above about 2
Ecoli tolC – E. coli tolC mutant growth inhibition; E. coli BW25113 tolC mutant growth, OD615; growth inhibition, % at 10 µM (by protocol); 65,000 tested, 2.2% active; AID 573;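 active = growth inhibition at or above a cutoff equal to the mean over every tested compound plus 3 SD, cut at about 60% in these data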;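 note: growth measured after 20 h incubation at 37 °C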
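test system = E. coli BW25113 ΔtolC::kan bacteria | medium = LB with kanamycin 50 µg/mL | signal = OD at 615 nm | schedule = 37 °C, 20 h exposure | evaluation = % inhibition of E. coli growth | compound dosing = one dose of 10 µM final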
Each line names hits and unclear results; the compound was inactive in the other large screens. An excerpt weighted towards active compounds, which were near 5.4% of everything screened. Cut-off read from the data, not from the text of the source, unless noted: active = inhibition above about 30%; inactive = the rest.

Cc1cnc(NC(=O)CCCc2nc3ccccc3s2)s1	none (no result: HePTP inhibitor, Ecoli tolC)
COc1ccc(C(=O)/C=C/c2cn(CN3CCN(C)CC3)c3ccccc23)cc1	PostGolgi ctrl 33 (no result: HePTP inhibitor, Ecoli tolC)
CCCCNc1c2c(nc3c(-c4ccccc4)c(C)nn13)CCC2	none (no result: HePTP inhibitor, Ecoli tolC)
O=C(Nc1ccc(C(F)(F)F)cc1)c1cc(-c2cccnc2)nc2ccc(Br)cc12	none (no result: HePTP inhibitor, Ecoli tolC)
CCOC(=O)C1=C(c2ccccc2)N(C)C(=O)NC1c1ccc(O)c(OC)c1 (stereo not drawn)	PostGolgi ctrl 31
CCC1(C)CC(CC#N)(c2ccccc2OC)CCO1 (stereo not drawn)	HePTP inhibitor 104 (no result: PostGolgi ctrl, Ecoli WT expand, PostGolgi yeast, PLAP activator, Ecoli tolC)
CCOc1ccc(NC(=O)C2=C(C)NC(=S)NC2c2ccc(OC)c(OC)c2)cc1 (stereo not drawn)	none (no result: PostGolgi ctrl, Ecoli WT expand, PostGolgi yeast, PLAP activator, Ecoli tolC)
COC(=O)Cn1cc(/C=N/NC(=O)c2ccc(C#N)cc2F)c2ccccc21	PostGolgi ctrl 40 (no result: HePTP inhibitor, Ecoli tolC)
COc1cc(CNCCc2ccccc2)ccc1OCc1ccc(Cl)nc1	PostGolgi ctrl 39 (no result: HePTP inhibitor, Ecoli tolC)
O=C(CSc1ccc(F)cc1)N1CCC(c2nc3ccccc3s2)CC1	none (no result: HePTP inhibitor, Ecoli tolC)
CCc1ccc2oc(=O)cc(CN3CCN(c4ccc(F)cc4)CC3)c2c1	PostGolgi ctrl 38
COc1ccc(CCNC(=O)c2cc(-c3cc(C)ccc3O)n[nH]2)cc1OC	PLAP activator 2.9 (no result: HePTP inhibitor, Ecoli tolC)
COc1ccc(C(=O)Nc2ccc3c(c2)nc(CN2CCN(C(C)=O)CC2)n3C)cc1	none (no result: HePTP inhibitor, Ecoli tolC)
COc1ccc2c(c1)c(C(C)=O)c(C)n2-c1ccccc1	none (no result: HePTP inhibitor, Ecoli tolC)
c1ccc(-c2nc(CSc3nnc(-c4cccs4)o3)cs2)cc1	Ecoli tolC 63.3 (no result: PLAP activator)
COC(=O)/C=C1\S/C(=N/NC(=O)c2ccccc2)NC1=O	PLAP activator 2.5 (no result: HePTP inhibitor, Ecoli tolC)
Cc1c(C)c2cc(Cl)c(O)c(CN3CCN(C)CC3)c2oc1=O	PostGolgi yeast 36.0
Cc1onc(-c2ccccc2Cl)c1C(=O)Nc1nnc(-c2ccc(Br)cc2)s1	none (no result: HePTP inhibitor, Ecoli tolC)
Cc1cccc(-c2nc(CS(=O)CC(=O)NCCCSC3CCCCC3)c(C)o2)c1 (stereo not drawn)	Ecoli tolC 73
O=C1NC(=O)N(c2ccccc2F)C(=O)/C1=C/c1ccc(I)o1	HePTP inhibitor 67 (no result: PostGolgi ctrl, Ecoli WT expand, PostGolgi yeast, PLAP activator, Ecoli tolC)
CC(NC(=O)CSc1nnc(COc2ccccc2)o1)c1ccccc1 (stereo not drawn)	none
O=C(Nc1ccc(Cl)cc1)Nc1ccc2c(c1)OCCO2	HePTP inhibitor 105.0 (no result: PostGolgi ctrl, Ecoli WT expand, PostGolgi yeast, PLAP activator, Ecoli tolC)
COc1ccc(C(=O)NN(C)c2nc(-c3ccccc3)nnc2C(F)(F)F)cc1	PostGolgi ctrl 35 (no result: HePTP inhibitor, Ecoli tolC)
Cc1cc(O)c(-c2cc(C(=O)NCc3ccc4c(c3)OCO4)[nH]n2)cc1C	none
O=C(N/N=C/c1cc(Cl)cc([N+](=O)[O-])c1O)c1ccc2c(c1)OCO2	HePTP inhibitor 102.7 (no result: PostGolgi ctrl, Ecoli WT expand, PostGolgi yeast, PLAP activator, Ecoli tolC)
CCN(CC)Cc1c(O)ccc2c(=O)c(Oc3ccccc3Br)c(C(F)(F)F)oc12	none (no result: PostGolgi ctrl, Ecoli WT expand, PostGolgi yeast, PLAP activator, Ecoli tolC)
COc1ccc(CCNC(=O)c2cc(-c3ccc(C)c(C)c3O)n[nH]2)cc1OC	PLAP activator 2.1 (no result: HePTP inhibitor, Ecoli tolC)
O=C(Nc1ccc2c(c1)OCO2)Nc1ccc(Cl)cc1Cl	none (no result: HePTP inhibitor, Ecoli tolC)
COC(=O)/C=C1/S/C(=N/NC(=O)c2ccccc2)NC1=O	none (no result: HePTP inhibitor, Ecoli tolC)
CN1C(=O)CSC1=NC12CC3CC(CC(C3)C1)C2	none (no result: HePTP inhibitor, Ecoli tolC)
OC(COc1c(F)cc(Br)cc1F)CN1CCN(c2ccc(F)cc2)CC1 (stereo not drawn)	PostGolgi ctrl 47, PostGolgi yeast 33
O=C(NCc1ccc(F)cc1)C1CCC(=O)N1C1CCCCC1 (stereo not drawn)	PostGolgi ctrl 35
CCN(CC)S(=O)(=O)c1ccc(Cl)c(C(=O)Nc2nnc(C)s2)c1	none (no result: PostGolgi ctrl, Ecoli WT expand, PostGolgi yeast)
O=C1C=CC(=O)N1c1ccc(-c2cc(-c3ccccc3)nc(-c3ccc(N4C(=O)C=CC4=O)cc3)n2)cc1	none (no result: PostGolgi ctrl, Ecoli WT expand, PostGolgi yeast, PLAP activator, Ecoli tolC)
COC(=O)c1ccccc1S(=O)(=O)N(CCCO)Cc1cc2c(C)ccc(C)c2[nH]c1=O	PostGolgi ctrl 36
O=C(Nc1ccc2nn(-c3ccccc3)nc2c1)c1ccc(Br)o1	none
CN1CC=C2C(C#N)=C(N)C(C#N)(C#N)C(Cc3ccccc3)C2C1 (stereo not drawn)	none
COC(=O)C(C(c1ccccc1)c1cc2ccccc2[nH]1)[N+](=O)[O-] (stereo not drawn)	none (no result: PostGolgi ctrl, Ecoli WT expand, PostGolgi yeast, PLAP activator, Ecoli tolC)
CCOc1cc(/C=C\[N+](=O)[O-])ccc1OCC(=O)Nc1ccccc1C	PostGolgi yeast 39 (no result: HePTP inhibitor, Ecoli tolC)
O=C1NC(=O)/C(=C\c2ccc(Sc3ccc(Cl)cc3)o2)N1	none (no result: HePTP inhibitor, Ecoli tolC)
O=C1CCC(/C=C/c2ccccc2)=NN1Cc1ccccc1Cl	PostGolgi ctrl 39 (no result: HePTP inhibitor, Ecoli tolC)
O=C1c2ccccc2C(=O)C1Cc1cccc2ccccc12	none (no result: HePTP inhibitor, Ecoli tolC)
Cc1nnc(NC(=O)CSc2nc(C(C)C)nc3ccccc23)s1	none (no result: HePTP inhibitor, Ecoli tolC)
O=[N+]([O-])/C=C/c1cn(Cc2ccc(F)cc2)c2ccccc12	PostGolgi ctrl 79.5, PostGolgi yeast 35.6 (no result: HePTP inhibitor, Ecoli tolC)
